Consider nine compounds from ChEMBL document CHEMBL1137111, “Application of multi-component reactions to antimalarial drug discovery. Part 1: Parallel synthesis and antiplasmodial activity of new 4-aminoquinoline Ugi adducts” (Bioorg Med Chem Lett, 2004).

What all share (assay type): functional, organism-based
Experiment [1] has as its system Plasmodium falciparum. In words: Antimalarial activity against chloroquine-sensitive Plasmodium falciparum D10.
Experiment [2] has as its system Plasmodium falciparum. In words: Antimalarial activity against chloroquine-resistant Plasmodium falciparum W2. The method, boiled down:
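W2 parasites in RPMI-1640 with 10% human serum, synchronized with 5% D-sorbitol. From ring stage, exposed 48 h to a concentration series added from DMSO stocks (≤0.1% DMSO; controls 0.1% DMSO). Fixed 48 h in 1% formaldehyde/PBS pH 7.4 at room temperature, stained with 1 nM YOYO-1, and parasitemia read by flow cytometry. IC50 from % control parasitemia by nonlinear regression, duplicate experiments.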

The test system of experiment [3] is Plasmodium falciparum. In words: Antimalarial activity against chloroquine-resistant Plasmodium falciparum K1.

A word on the IC50: it is the concentration at which inhibition is half-maximal. Low values mean inhibition by little substance, high ones a need for much substance.

Where only a bound is given, the exact number is not on record here.

Turning to `CC(C)(C)NC(=O)CN(CCCNc1ccnc2cc(Cl)ccc12)C(=O)c1cnccn1`, the IC50 with Plasmodium falciparum [1] stood at 1370 nM; with Plasmodium falciparum [2] it was 1650 nM; in the experiment on Plasmodium falciparum [3], 2290 nM.
For `CC(C)(C)NC(=O)CN(CCNc1ccnc2cc(Cl)ccc12)C(=O)c1cnccn1` the same measures were 710 nM, 1190 nM and 1130 nM.
On the same counts, the results for `O=C(CN(CCCNc1ccnc2cc(Cl)ccc12)C(=O)c1ccncc1)NC1CCCCC1` are 230 nM, 1560 nM and 70 nM.
On the same counts, the results for `O=C(CN(CCCNc1ccnc2cc(Cl)ccc12)C(=O)c1cnccn1)NC1CCCCC1` are 240 nM, 870 nM and 520 nM.
As for `O=C(CN(CCNc1ccnc2cc(Cl)ccc12)C(=O)c1ccncc1)NC1CCCCC1`, the IC50 in the experiment with Plasmodium falciparum [1] is 540 nM; with Plasmodium falciparum [2], 610 nM; in the experiment with Plasmodium falciparum [3], 530 nM.
On the same counts, the results for `CC(C)(C)NC(=O)CN(CCNc1ccnc2cc(Cl)ccc12)C(=O)c1ccncc1` are 1060 nM, 990 nM and 1100 nM.
For `O=C(CN(CCCNc1ccnc2cc(Cl)ccc12)C(=O)c1ccc(O)cc1O)NC1CCCCC1`, the IC50 was 1670 nM in the experiment with Plasmodium falciparum [1], 5930 nM with Plasmodium falciparum [2] and 3820 nM with Plasmodium falciparum [3].
In the case of `O=C(CN(CCNc1ccnc2cc(Cl)ccc12)C(=O)c1cnccn1)NC1CCCCC1`, the IC50 was 790 nM in the experiment on Plasmodium falciparum [1], greater than 10000 nM in the experiment with Plasmodium falciparum [2] and 1350 nM in the experiment on Plasmodium falciparum [3].
For `CC(C)(C)NC(=O)CN(CCCNc1ccnc2cc(Cl)ccc12)C(=O)c1ccncc1` the same measures were greater than 20000 nM, 3800 nM and 18200 nM.
